Source: PubChem BioAssay
GPR7 antagonist: blocks human GPR7 receptor signaling; P48145; GPR7-expressing cells, fluorescence antagonist assay; inhibition, % at 4.4 µM; hit rate 1.1% among 290,000; in the data active = inhibition above about 16%, passing the limit was not always enough;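 also: cells stimulated with the agonist NPW; 0% = agonist with vehicle and 100% = vehicle without agonist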
Target sequence (P48145 whole entry, looked up): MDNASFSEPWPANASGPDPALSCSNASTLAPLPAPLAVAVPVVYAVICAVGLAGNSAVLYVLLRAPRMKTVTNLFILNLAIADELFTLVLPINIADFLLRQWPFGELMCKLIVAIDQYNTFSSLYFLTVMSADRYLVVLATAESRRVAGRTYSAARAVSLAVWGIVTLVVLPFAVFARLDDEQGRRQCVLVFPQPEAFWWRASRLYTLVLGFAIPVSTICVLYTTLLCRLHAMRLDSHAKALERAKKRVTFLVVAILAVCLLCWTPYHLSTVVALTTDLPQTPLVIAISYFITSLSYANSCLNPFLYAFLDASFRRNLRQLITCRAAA
CHO parental Ca: counter-screen for OX1R antagonists: effect in parental CHO cells. parental CHO-K1, ATP-induced calcium, Fluo-8 fluorescence. inhibition, % at 5.6 µM. hit rate 0.63% among 330,000. AID 463079;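 active = inhibition above that plate's mean sample inhibition plus 3 SD, cut at about 26% in these data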;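 also: 0% = ATP-challenged DMSO wells and 100% = DMSO wells without ATP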
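Test system: untransfected parental CHO cell line; also added: ATP stimulus; dosing: 5.6 µM, single dose; signal: calcium-sensitive Fluo-8 fluorescence; measure: percent inhibition of ATP-evoked calcium rise, normalized to controls; benchmarks: low control ATP plus DMSO, high control DMSO only; replication: one well per compound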
TAAR1 antag: human TAAR1 antagonism; AID 624466; inhibition, % at 3 µM; Q96RJ0; hit rate 1.5% among 360,000; CHO RD-HGA16 TAAR1, Fluo-8 calcium fluorescence, antagonist;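 active = inhibition above a per-plate cutoff, the mean inhibition of test compounds on that plate plus 3 SD, cut at about 49% in these data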;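 also: 0% = DMSO plus EC80 beta-PEA response and 100% = DMSO alone without agonist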
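Test system: hTAAR1-expressing CHO RD-HGA16 cells, Gα16-coupled; Probe or stimulus: EC80 β-phenethylamine stimulus; Compound dosing: single nominal final test compound concentration of 3 µM; Timing: 140 s kinetic read after compound, 140 s after agonist; Signal: Fluo-8 calcium-sensitive fluorescence; Measure: % inhibition of agonist calcium response; Controls: DMSO and EC80 PEA controls.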
OX1R antag-1: antagonists of human orexin 1 receptor (OX1R) | inhibition, % at 6.6 µM | OX1R-expressing cells, FRET antagonist read-out | O43613 | hit rate 1.8% among 330,000; in the data active = inhibition mostly above about 38%, no sharp cut-off; inactive = mostly below about 40%;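 also: 0% = agonist challenge alone and 100% = reference antagonist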
Target sequence (O43613 whole entry, looked up): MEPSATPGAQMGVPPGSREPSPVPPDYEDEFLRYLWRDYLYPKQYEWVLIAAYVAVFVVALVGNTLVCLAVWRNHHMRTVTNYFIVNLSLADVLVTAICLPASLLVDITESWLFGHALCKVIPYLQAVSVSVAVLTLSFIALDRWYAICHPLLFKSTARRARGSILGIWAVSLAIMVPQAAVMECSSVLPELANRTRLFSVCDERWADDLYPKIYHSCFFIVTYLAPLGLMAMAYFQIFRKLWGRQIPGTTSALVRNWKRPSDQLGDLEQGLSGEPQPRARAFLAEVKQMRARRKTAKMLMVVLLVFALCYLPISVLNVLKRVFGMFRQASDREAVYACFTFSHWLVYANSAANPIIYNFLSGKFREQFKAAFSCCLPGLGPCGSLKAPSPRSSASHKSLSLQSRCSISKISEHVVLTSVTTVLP
TAAR1 agonist: agonists of human TAAR1; Q96RJ0; CHO RD-HGA16 TAAR1, Fluo-8 calcium fluorescence; vehicle wells 0%, saturating PEA agonist 100%; activation, % at 3 µM; hit rate 0.99% among 360,000;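 active = activation above the mean activation of all test compounds in the run plus 3 SD, cut at about 38% in these data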
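System: CHO-derived RD-HGA16 cells with stable Gα16 and human TAAR1. Times: 17-24 h plating, Fluo-8 75 min 37 °C, 30 min RT. Measured by: calcium-sensitive Fluo-8 signal, excitation 470-495, emission 515-575 nm. Read-out basis: % activation relative to PEA EC100 response. Control set: DMSO and PEA EC100. Repeats: no replicates (n 1).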
OX1R antag-2: human HCRTR1 antagonism; CHO/OX1R cells, Fluo-8 calcium fluorescence, orexin A; inhibition, % at 5 µM; hit rate 0.43% among 330,000;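 active = inhibition above its plate's threshold, mean inhibition of all tested compounds on the plate plus 3 SD, cut at about 37% in these data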;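 also: 0% = orexin A challenge wells and 100% = SB-334867-A antagonist wells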
* = called active by the depositor; / = not tested or not shown. Compounds with a hit are over-represented: about 4.5% of the library has one in this group of screens.

SMILES | GPR7 antagonist | CHO parental Ca | TAAR1 antag | OX1R antag-1 | TAAR1 agonist | OX1R antag-2
N#C/C(=C/c1ccc(N2CCOCC2)o1)C(=O)Nc1ccccc1 | 11.4 | / | 33.6 | / | 56.1* | /
Cc1ccc([C@H]2C[C@H](O)[C@@H](n3cc(C4CC4)nn3)CN2C(=O)C2CCCCC2)cc1 | / | / | -11.1 | / | 3.5 | /
COc1cc2sc3cc(NCc4ccc5c(c4)OCO5)ccc3c(=O)c2cc1OC | / | -0.8 | 15.6 | 49.9* | 3.0 | 0.8
Cc1ccccc1NC(=O)Nc1nc(C2CCC(=O)N2)cs1 (centres undefined) | / | / | 3.3 | / | 3.7 | /
COc1cc(CNC2CCCCCC2)cc(OC)c1O | -13.4 | -0.1 | -2.1 | 8.1 | 4.2 | 3.0
O=C1c2[nH]c3ccccc3c2CC1N1C(=O)c2ccccc2C1=O (centres undefined) | / | / | 51.7* | / | 20.9 | /
O=C(c1cc(Br)c(Br)s1)N1CCc2ccccc2C1 | / | -26.2 | 0.6 | 6.8 | 7.8 | -22.0
CCCCc1c(-c2cccc(OC)c2)ncn1CCc1ccccc1OC | / | / | 56.4* | / | 21.9 | /
Oc1ccc(/C=N/Nc2ccnc3cc(Cl)ccc23)c(O)c1O | -10.5 | -9.7 | 3.0 | 2.9 | 8.3 | -23.8
O=C(NCCCN1CCOCC1)c1cc(Cl)ccc1[N+](=O)[O-] | -3.6 | -2.9 | -9.6 | 30.0 | 11.6 | 5.7
CCn1c(O)c(N=NC(=O)CNC(=O)/C=C/c2ccco2)c2ccccc21 | -1.0 | -8.8 | -8.9 | 35.8* | 7.4 | -6.6
COC(=O)c1c(C)[nH]c(C=O)c1-c1ccccc1 | -13.2 | -12.0 | 11.5 | 10.7 | 1.9 | -11.9
COc1ccc(OC)c(CCNC(=O)Cn2sc3nc(C)cc(C)c3c2=O)c1 | 16.3* | 49.1* | / | 20.0 | / | 54.7*
COc1ccccc1NC(=O)c1cnc(Nc2ccccc2OC)c2ccccc12 | -19.6 | -33.1 | 16.2 | 73.8* | -0.5 | -11.4
O=C(N/N=C/c1ccc([N+](=O)[O-])o1)C(O)c1ccccc1 (centres undefined) | -6.2 | -6.8 | -11.3 | 36.2* | 3.2 | -2.9
C=CCn1c(-c2ccc(S(=O)(=O)N3CCOCC3)cc2)csc1=Nc1ccccc1 | -6.1 | 39.3* | 20.3 | 18.7 | 8.4 | 4.2
COC(=O)C1CCN(C(=O)c2cc(-c3ccc(Cl)s3)nc3ccccc23)CC1 | / | 2.1 | 56.6* | 0.9 | 9.4 | 14.2
NC(Cc1ccc(C(F)(F)F)cc1)c1csc(Nc2cc(NCc3ccco3)ncn2)n1 (centres undefined) | / | / | 28.8 | / | 38.2* | /
O=C(Nc1nc(-c2ccccc2)cs1)c1ccc(N2CCOCC2)c([N+](=O)[O-])c1 | -5.6 | 41.0* | / | 80.3* | / | 38.0
CCN(CC)c1ccc(/C=C/c2cccc[n+]2C)c(OC)c1 | 37.3 | 36.3* | 7.7 | 65.4 | 9.6 | 25.1
O=[N+]([O-])c1cc([N+](=O)[O-])c2nonc2c1Nc1ccc(O)cc1 | -8.8 | 0.6 | -8.7 | 76.4* | -0.7 | 5.8
Cc1ccc(NC(=S)NCc2ccc(S(N)(=O)=O)cc2)cc1Cl | 20.1* | 5.4 | 23.2 | 1.7 | 16.5 | 0.8
CCCCOC(=O)CCn1c(=S)oc2ccccc21 | -1.0 | -7.0 | 25.1 | 5.9 | 44.5* | -42.2
COc1cc(Nc2cc(C)n(-c3cc(OC)cc(OC)c3)c(=O)c2)cc(OC)c1 | / | / | 17.0 | / | -1.5 | /
CC(=O)c1sc(N/N=C\c2ccc(N(C)C)cc2)nc1C | -5.6 | -16.4 | -1.1 | 57.5* | 0.7 | -9.0
SMILES | GPR7 antagonist | CHO parental Ca | TAAR1 antag | OX1R antag-1 | TAAR1 agonist | OX1R antag-2
N/C(Cc1ccc(Cl)cc1Cl)=N\OC(=O)c1ccc(Br)o1 | 0.1 | -2.0 | 16.3 | 6.5 | 3.0 | -25.5
CCN1CCN(C(=O)c2cc(-c3ccc(Cl)s3)nc3ccccc23)CC1 | -8.1 | / | 4.8 | / | 19.7 | /
CC(=NNc1cc(C)c2ccccc2n1)c1ccccn1 | / | / | 38.3 | / | 15.2 | /
COc1ccc(C2c3[nH]c4ccccc4c3CCN2Cc2cccn2-c2ncccn2)cc1C (centres undefined) | 29.8* | -32.6 | 1.4 | 26.1 | 1.0 | -21.8
CCOC(=O)[C@]12CCCC=C1N(Cc1ccc3c(c1)OCO3)C(=O)[C@H](CC(=O)NCc1ccc(C)o1)C2 | / | / | -3.3 | / | 1.3 | /
CC(C)[C@H](NC(=O)[C@@H](N)Cc1ccccc1)C(=O)N1CCC2CCN(Cc3ccccc3)CC21 (some centres undefined) | / | / | 2.6 | / | -0.9 | /
CC(=O)c1ccc(S(=O)(=O)N2CCC(NC(=O)Nc3cccc(F)c3)CC2)cc1 | -1.8 | -5.9 | 48.2 | -0.2 | 13.7 | -16.1
O=C(Nc1cccc(O)c1)c1cnn2cccnc12 | -5.5 | -13.8 | -3.4 | 10.7 | 4.3 | -13.8
C[C@H](NC(=O)c1nc[nH]c1C(=O)OCc1ccccc1)c1ccccc1 | / | -19.7 | 27.1 | -2.8 | 27.8 | -11.0
COc1ccc(-c2cc(C)nc(SCc3cccc(C(=O)O)c3)n2)cc1 | -1.8 | 5.3 | -20.4 | 16.2 | 1.7 | 2.6
COc1ccc(CNC(=O)C(C)N2C(=O)NC(c3ccccc3)(c3ccccc3)C2=O)cc1 (centres undefined) | / | -32.9 | -0.6 | 35.3* | 19.0 | 16.3
CN1CCN(CC(=O)Nc2cc(N3CCOCC3)ccc2[N+](=O)[O-])CC1 | -12.6 | 2.3 | 0.2 | 65.2* | 1.0 | -4.4
CCOc1ccc(CCN2C(=O)C(=O)N([C@@H](CC(C)C)CN3CCC[C@H]3CN3C(=O)C(=O)NC[C@@H]3Cc3ccccc3)C[C@@H]2Cc2ccccc2)cc1 | / | / | -6.2 | / | -1.1 | /
CNC(=O)c1ccc(NC(=O)Nc2ccccc2)cc1 | 2.4 | -4.4 | 9.7 | 14.4 | 40.0* | -9.7
CCCn1c(CN2CCN(c3cccc(Cl)c3)CC2)nc2c1c(=O)n(C)c(=O)n2C | -2.9 | 33.5* | 1.6 | 21.2 | 2.5 | -25.3
CCN1C(=O)C(=O)c2cc(C)ccc21 | / | -5.7 | -5.4 | 25.4 | 7.8 | -8.2
CC[C@@]1(O)C(=O)OCc2c1cc1n(c2=O)Cc2cc3c(N)cccc3nc2-1 | / | -3.5 | -18.0 | 51.8 | -0.4 | -10.9
Cc1nn(C)c(C)c1CN(Cc1nc(CCC(C)C)no1)C(C)C | 18.4 | 41.1* | 16.7 | 21.1 | 4.5 | 34.1
Cc1cc(NC(=O)COC(=O)[C@@H]2CCCN2C(=O)c2cccs2)no1 | / | / | 10.5 | / | 0.5 | /
Cc1ccc(S(=O)(=O)NCc2ccncc2)cc1 | -4.6 | 21.4 | 7.1 | 30.4 | 5.3 | 17.2
O=C(CN(c1cc(Cl)ccc1Cl)S(=O)(=O)c1ccccc1)N1CCOCC1 | 4.6 | -22.8 | -11.5 | 12.0 | 4.0 | -3.1
C[C@H](CO)N1C[C@H](C)[C@H](CN(C)C(=O)Nc2ccc(F)cc2)Oc2ncc(Br)cc2C1=O | / | / | -11.3 | / | 2.5 | /
O=C(CN1CCCCC1)Nc1ccc(S(=O)(=O)c2ccc(NC(=O)CN3CCCCC3)cc2)cc1 | / | / | -12.9 | / | 2.0 | /
Cc1ccc(CNS(=O)(=O)CCNC(=O)c2ccc3c(c2)OCO3)cc1 | / | 0.5 | -17.8 | 15.5 | -0.2 | -21.1
Cc1ccc(F)cc1CNC(=O)c1cc(COc2ccc3ncccc3c2)on1 | -7.3 | 32.2* | 41.1 | 36.9 | 22.8 | 36.5
COc1cccc(CN(C)C(=O)c2ccc(OCC(=O)Nc3cccc(C(F)(F)F)c3)c(OC)c2)c1 | / | 64.7* | 66.9* | 37.8 | 8.9 | 51.9*
